The results in this text go back to ChEMBL document CHEMBL4765235, “Discovery of N-[Bis(4-methoxyphenyl)methyl]-4-hydroxy-2-(pyridazin-3-yl)pyrimidine-5-carboxamide (MK-8617), an Orally Active Pan-Inhibitor of Hypoxia-Inducible Factor Prolyl Hydroxylase 1-3 (HIF PHD1-3) for the Treatment of Anemia” (J Med Chem, 2016).

As a reminder, the IC50 is the concentration at which inhibition is half-maximal. For orientation: Cmax means the highest concentration seen after dosing.

The nature of data set [1]: In vivo inhibition of HIF-PHD2 in C57BL/6 mouse assessed as serum erythropoietin level at 5 mg/kg, iv measured after 4 hrs. The class given is functional. In outline: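 Mouse pharmacodynamic EPO assay (MoPED). Compound dosed iv; serum EPO measured 4 hr after dosing and reported in pg/mL. Minimum effective dose is the lowest dose giving EPO elevation.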
A short description of data set [2]: Protein binding in rat plasma assessed as unbound fraction at 2 mg/kg, po or 1 mg/kg, iv. The class given is ADME, organism-based. As to conditions: read-out: PPB.
Another data set addresses Prolyl hydroxylase EGLN3 (Homo sapiens, UniProt Q9H6Z9). Kind of data set: Inhibition of FLAG-tagged full-length HIF-PHD3 (unknown origin) expressed in baculovirus infected Sf9 cells using 2-oxoglutarate and HIF1alpha biotinyl-DLDLEMLAPYIPMDDDFQL as peptide substrates preincubated for 30 mins followed by substrate addition and measured after 2 hrs by LANCE assay.
A short description of data set [3]: Plasma clearance in dog at 1 mg/kg, po or 0.5 mg/kg, iv. The format is ADME, organism-based, Canis lupus familiaris. The method, boiled down: (§1)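 Dog and rhesus monkey dosed 1 mg/kg po and 0.5 mg/kg iv. The iv vehicle was PEG200:12%HPCD:water (30:12:58 v/v/v); the po vehicle was Imwitor:Tween (1:1 w/w). Clearance was measured in plasma. Protein binding was measured in 100% serum.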

The nature of data set [4]: Plasma clearance in rhesus monkey at 1 mg/kg, po or 0.5 mg/kg, iv. The format is ADME, organism-based, Macaca mulatta. The method, boiled down:
as §1

Data set [5] can be described thus: Cmax in Sprague-Dawley rat at 5 mg/kg, po administered as single dose measured at 6 hrs. The format is ADME, organism-based. Particulars: in vivo. On the set-up: route oral, dose 5 mg/kg, time 6 hrs.

Chain of Prolyl hydroxylase EGLN3 (Q9H6Z9 whole entry): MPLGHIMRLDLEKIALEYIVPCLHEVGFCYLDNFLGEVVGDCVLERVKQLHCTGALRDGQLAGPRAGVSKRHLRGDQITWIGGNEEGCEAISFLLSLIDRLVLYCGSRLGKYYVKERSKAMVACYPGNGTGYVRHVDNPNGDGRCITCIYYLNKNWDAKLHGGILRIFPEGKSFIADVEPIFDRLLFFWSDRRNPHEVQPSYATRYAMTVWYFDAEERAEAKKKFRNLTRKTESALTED

As to `COc1ccc(C(NC(=O)c2cnc(-c3cccnn3)nc2O)c2ccc(OC)cc2)cc1`, the Activity in data set [1] turned out to be 6200 pg/mL. For the same compound, the fraction unbound in data set [2] came to 0.006. On Prolyl hydroxylase EGLN3, this compound returned a 50% inhibitory concentration (IC50) of 14 nM. The clearance in data set [3] was 0.07 mL/min/kg; in data set [4] it was 0.15 mL/min/kg. In data set [5], this compound registered a maximum concentration (Cmax) of 14 µM.
